Measured values from different studies.
Lines come from different studies, so protocols differ.

Compound	tested on	observed	technique	strain	time	measurement	result
COc1cc2ncnc(N(C)c3ccc4c(c3)/C(=C/c3ccccc3)C(=O)N4C)c2cc1OC (mixture of isomers)	B16	cell growth or viability	MTT	–	–	IC50	8.07 µM
O=C(O)c1cn(C2CC2)c2cc(N3CCNCC3)c(F)cc2c1=O	Mycobacterium kansasii	microbial growth	broth dilution	DSM44162	7 days	MIC	1 mg/L
Cc1nc(N(Cc2ccccc2)c2ccc3c(c2)/C(=C/c2ccccc2)C(=O)N3Cc2ccccc2)c2ccccc2n1 (mixture of isomers)	B16	cell growth or viability	MTT	–	–	IC50	0.2 µM
NNC(=O)c1ccncc1	Mycobacterium kansasii	microbial growth	broth dilution	DSM44162	7 days	MIC	4 mg/L
O=C(O)c1cn(C2CC2)c2cc(N3CCNCC3)c(F)cc2c1=O	Acinetobacter baumannii	microbial growth	broth dilution	ATCC19606	–	MIC	2 µM
C=CC(=O)NC1CCN(c2ncc3ncnc(Nc4ccc(Oc5ccc6c(c5)ncn6C)c(C)c4)c3n2)CC1	Capan-2	cell growth or viability	–	–	–	EC50	0.0361 µM
Cl.N[C@H]1CCN(c2cc(C(=O)NCC(=O)O)ccc2NC(=O)c2cc(Br)c(Br)[nH]2)C1	Acinetobacter baumannii	microbial growth	broth dilution	ATCC19606	–	MIC	> 32 mg/L
COc1cc2ncnc(Nc3ccc4c(c3)/C(=C/c3ccccc3)C(=O)N4C)c2cc1OC	B16	cell growth or viability	MTT	–	–	IC50	1.53 µM
Cc1[nH]c(C(=O)Nc2ccc(C(=O)NCc3n[nH]c(=O)o3)cc2N2CCNCC2)c(Cl)c1Cl.Cl	Acinetobacter baumannii	microbial growth	broth dilution	ATCC19606	–	MIC	> 32 mg/L
O=C(O)c1cn(C2CC2)c2cc(N3CCNCC3)c(F)cc2c1=O	Acinetobacter baumannii	microbial growth	–	ATCC19606	–	MIC	8 µM
